Source: ChEMBL document CHEMBL1135654, “Antitumor agents. 1. Synthesis, biological evaluation, and molecular modeling of 5H-pyrido[3,2-a]phenoxazin-5-one, a compound with potent antiproliferative activity” (J Med Chem, 2002)

Assays:
HEp-2 = experiment: Compound concentration required to reduce the cell proliferation of larynx carcinoma cells by 50%, using MTT method.; format: functional, cell-based; conditions: Homo sapiens
How it was run: (§1)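 Solid-tumor cells in exponential growth seeded at 5 × 10^4 cells/mL in their own medium with 10% FCS, allowed to adhere 16 h, then serially diluted drug added (DMSO stock 200 µM diluted in medium). MTT viability read 4 days later, 37 °C, 5% CO2. IC50 by linear regression from % of untreated control growth. Three independent determinations.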

CCRF-CEM = experiment: Compound concentration required to reduce the cell proliferation of human acute T-lymphoblastic leukemia CCRF-CEM cells by 50%, using MTT method.; format: functional, cell-based
How it was run: (§2)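 Leukemia/lymphoma cells in exponential growth resuspended at 1 × 10^5 cells/mL in RPMI 1640 (10% FCS, antibiotics) with serial dilutions of drug (DMSO stock 200 µM diluted in medium). Viability by MTT after 96 h at 37 °C, 5% CO2. Growth expressed as % of untreated controls; IC50 by linear regression. Controls underwent ≥3 rounds of multiplication. Mean of three independent determinations.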

HeLa = experiment: Compound concentration required to reduce the cell proliferation of cervix carcinoma Hela cells by 50%, using MTT method.; format: functional, cell-based; conditions: Homo sapiens; how it was run: as §1
MT4 = experiment: Compound concentration required to reduce the cell proliferation of human CD4+T cells by 50%, using MTT method.; format: functional, cell-based; how it was run: as §2
CCRF-SB = experiment: Compound concentration required to reduce the cell proliferation of human acute B-lymphoblastic leukemia CCRF-SB cells by 50%, using MTT method.; format: functional, cell-based; how it was run: as §2
[1] = Compound concentration required to reduce the cell proliferation of Wild type and Drug- resistant human nasopharyngeal carcinoma KB cells by 50%; format: functional, cell-based
How it was run: (§3)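 Cells seeded at 5 × 10^4 cells/mL, adhered 16 h, exposed to serial drug dilutions; MTT after 4 days. IC50 by linear regression versus untreated controls; mean ± SD of three independent determinations.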

[2] = Compound concentration required to reduce the cell proliferation of Wild type and drug-resistant KB subclones passaged in the presence of etoposide 7 uM by 50%; format: functional; conditions: Homo sapiens; how it was run: as §3
[3] = Effect on the proliferation wild-type and drug-resistant KB subclones passaged uM; format: functional, Homo sapiens; how it was run: as §3
[4] = Compound concentration required to reduce the cell proliferation of Wild type and Drug- resistant KB subclones passaged in the presence of doxorubicin 0.09 uM by 50%; format: functional; conditions: Homo sapiens; how it was run: as §3
[5] = Effect on the proliferation Wild -type and Drug- resistant KB subclones passaged in the presence of vincristine 0.02 uM; format: functional, Homo sapiens; how it was run: as §3

IC50 (CCRF-CEM) | IC50 (HeLa) | IC50 (CCRF-SB) | Compound | IC50 (HEp-2) | IC50 (MT4) | IC50 [1] | IC50 [2] | IC50 [3] | IC50 [4] | IC50 [5]
19 µM | 13 µM | 9 µM | O=c1ccc2nc3ccccc3oc-2c1 | 14200 nM | 11 µM | – | – | – | – | –
– | – | – | COc1cc([C@@H]2c3cc4c(cc3[C@@H](O[C@@H]3O[C@@H]5CO[C@@H](C)O[C@H]5[C@H](O)[C@H]3O)[C@H]3COC(=O)[C@H]23)OCO4)cc(OC)c1O [ETOPOSIDE] | – | – | 600 nM | > 20000 nM | 6.2 µM | > 20000 nM | –
> 50 µM | 8.2 µM | 3.6 µM | CC(=O)Nc1cc2nc3ccccc3oc-2cc1=O | 1400 nM | 9.5 µM | – | – | – | – | –
0.9 µM | 2 µM | 0.5 µM | CC(=O)c1c2nc3c(C(C)=O)cccc3oc-2cc(=O)c1N | 1500 nM | 1.8 µM | – | – | – | – | –
– | – | – | CC[C@]1(O)C[C@H]2CN(CCc3c([nH]c4ccccc34)[C@@](C(=O)OC)(c3cc4c(cc3OC)N(C=O)[C@H]3[C@@](O)(C(=O)OC)[C@H](OC(C)=O)[C@]5(CC)C=CCN6CC[C@]43[C@@H]65)C2)C1 [VINCRISTINE] | – | – | 6 nM | 50 nM | – | 700 nM | 200 nM
